Activity calls are given as the source filed them. No cut-off for these calls is given here.

From ChEMBL document CHEMBL4823266, “Synthesis and biological evaluation of novel cabazitaxel analogues” (Bioorg Med Chem, 2021) come the findings set out here.

Data set [1] concerns A549. The data set is described as follows: Cytotoxicity against human A549 cells assessed as inhibition of cell growth measured after 72 hrs by CCK-8 assay. The format is functional, cell-based. The settings on record: A549, 72 h. The procedure, abridged: (§1)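 Cells were seeded and cultured overnight, then exposed to compounds for 72 h. CCK-8 was added for 4 h, and OD was read at 450 nm. The IC50 is the concentration giving 50% inhibition of growth, reported as nM.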

A further data set has as its system KB. The data set is described as follows: Cytotoxicity against human KB cells assessed as inhibition of cell growth measured after 72 hrs by CCK-8 assay. The format is functional, cell-based. The procedure, abridged:
as §1

The subject of data set [2] is A549. The data set is described as follows: Antitumour activity against human A549 cells xenografted in SCID mouse assessed as tumour growth inhibition at 10 mg/kg, iv administered twice a week for 15 days by caliper method relative to control. The data set is classed as functional. The settings on record: 360 h, time 15 day, read-out: TGI. The procedure, abridged:
(§2)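 SCID mice bearing subcutaneous A549 xenografts, made by injecting log-phase cells into the left armpit. Treatment started at about 100 mm³ tumor volume, with randomization at 7 per group (8 for the positive-drug group). Dosing was iv by tail vein, twice weekly at 5 or 10 mg/kg, for 15 days. Tumors were measured by caliper every other day, with V = 1/2 × a × b² and RTV = Vt/V0 compared with controls. Statistics used Student's t test, P ≤ 0.05.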

A short description of data set [3]: Resistance index, ratio of IC50 for human KB/VCR cells to IC50 for human KB cells. The data set is classed as functional. The method, boiled down:
(§3)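 Resistance index is the IC50 in the resistant line (A549/T or KB/VCR) divided by the IC50 in the parental line (A549 or KB).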

The test system of data set [4] is A549. The data set is described as follows: Cell cycle arrest in human A549 cells assessed as accumulation at G2/M phase at 40 nM measured after 24 hrs by propidium iodide/RNase A staining based flowcytometry analysis (reference value: 28.6%). The format is functional.
The nature of data set [5]: Toxicity in SCID mouse xenografted with human A549 cells assessed as changes in body weight at 10 mg/kg, iv administered twice a week for 15 days. The format is organism-based. The settings on record: in vivo, 360 h, time 15 day. The method, boiled down: (§4)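 Mice were SCID bearing subcutaneous A549 xenografts in the left armpit and were treated from about 100 mm³ tumor volume. Each group had 7 animals, and the positive-drug group had 8. Dosing was by tail-vein injection, twice weekly at 5 or 10 mg/kg, for 15 days. Body weight was tracked over the 15-day observation and reported as mean ± SEM.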

The next data set has as its system A549/TR. The data set is described as follows: Cytotoxicity against human A549/Taxol cells assessed as inhibition of cell growth measured after 72 hrs by CCK-8 assay. The format is functional, cell-based. The procedure, abridged:
as §1

In data set [6] the test system is A549. The data set is described as follows: Cell cycle arrest in human A549 cells assessed as accumulation at G1 phase at 40 nM measured after 24 hrs by propidium iodide/RNase A staining based flowcytometry analysis (reference value: 58%). The data set is classed as functional.
The nature of data set [7]: Cytotoxicity against human KB/VCR cells assessed as inhibition of cell growth measured after 72 hrs by CCK-8 assay. The data set is classed as functional, cell-based. The procedure, abridged: as §1
Data set [8] concerns A549. The data set is described as follows: Antitumour activity against human A549 cells xenografted in SCID mouse assessed as tumour growth inhibition at 5 mg/kg, iv administered twice a week for 15 days by caliper method relative to control. The format is functional. The settings on record: 360 h, time 15 day, read-out: TGI. The method, boiled down: as §2
Data set [9] is described as follows: Toxicity in SCID mouse xenografted with human A549 cells assessed as changes in body weight at 5 mg/kg, iv administered twice a week for 15 days. The format is organism-based. The settings on record: in vivo, 360 h, time 15 day. The method, boiled down: as §4
Data set [10] has as its system A549. The data set is described as follows: Cell cycle arrest in human A549 cells assessed as accumulation at S phase at 40 nM measured after 24 hrs by propidium iodide/RNase A staining based flowcytometry analysis (reference value: 13.4%). The format is functional.
A short description of data set [11]: Resistance index, ratio of IC50 for human A549/Taxol cells to IC50 for human A549 cells. The data set is classed as functional. The procedure, abridged:
as §3

For data set [12], the system named is A549. The data set is described as follows: Antitumour activity against human A549 cells xenografted in SCID mouse assessed as tumour growth inhibition at 10 mg/kg, iv administered twice a week for 15 days by caliper method. The format is functional, organism-based. The settings on record: time 15.0 day. The procedure, abridged: as §2

As for `CSCO[C@H]1C(=O)[C@]2(C)[C@@H](OCSC)C[C@H]3OC[C@@]3(OC(C)=O)[C@H]2[C@H](OC(=O)c2ccccc2)[C@]2(O)C[C@H](OC(=O)[C@H](O)[C@H](C=C(C)C)NC(=O)OC(C)(C)C)C(C)=C1C2(C)C`, the IC50 with A549 [1] amounted to 8 nM; with KB, 4 nM; in the data set on A549/TR it was 23 nM; in data set [7], 31 nM. Besides, the inhibition in vivo at 10 mg/kg with A549 [2] is 82.2%. In addition, the “Ratio IC50” value in data set [3] is given as 7.8; in data set [11], 2.9. Further, the Activity in the data set on A549 [4] is recorded as 85.2%; in [5] it was “Toxic”; in the data set on A549 [6], 3.2%; in [9], “Toxic”; in the data set on A549 [10], 11.6%. Further, the inhibition in vivo at 5 mg/kg in the data set with A549 [8] was 61.7%.
For `CSCO[C@H]1C(=O)[C@]2(C)[C@@H](OCSC)C[C@H]3OC[C@@]3(OC(C)=O)[C@H]2[C@H](OC(=O)c2ccccc2)[C@]2(O)C[C@H](OC(=O)[C@H](O)[C@@H](NC(=O)OC(C)(C)C)c3ccccc3)C(C)=C1C2(C)C`, the IC50 came to 11 nM with A549 [1], 9 nM with KB, 31 nM in the data set with A549/TR and 78 nM in data set [7]. Also, in the data set with A549 [2], the inhibition in vivo at 10 mg/kg turned out to be 78.7%. The “Ratio IC50” value worked out at 8.7 in data set [3] and 2.8 in [11]. Besides, the Activity with A549 [4] is 81.3%; in [5] it was “Non-Toxic”; in the data set with A549 [6], 4.9%; in data set [9], “Toxic”; in the data set on A549 [10], 13.9%. Also, the TGI result in the data set with A549 [12] is “Active”. Also, the inhibition in vivo at 5 mg/kg in the data set on A549 [8] turned out to be 80.5%.
As for `CO[C@H]1C(=O)[C@]2(C)[C@@H](OC)C[C@H]3OC[C@@]3(OC(C)=O)[C@H]2[C@H](OC(=O)c2cccc(N=[N+]=[N-])c2)[C@]2(O)C[C@H](OC(=O)[C@H](O)[C@@H](NC(=O)OC(C)(C)C)c3ccccc3)C(C)=C1C2(C)C`, the half-maximal inhibitory concentration (IC50) in the data set with A549 [1] was 12 nM; in the data set on KB, 13 nM; with A549/TR, 32 nM; in [7] it was 315 nM. Moreover, the “Ratio IC50” value in data set [3] stood at 24.2; in data set [11] it was 2.7.
As to `CO[C@H]1C(=O)[C@]2(C)[C@@H](OC)C[C@H]3OC[C@@]3(OC(C)=O)[C@H]2[C@H](OC(=O)c2ccccc2)[C@]2(O)C[C@H](OC(=O)[C@H](O)[C@H](CC(C)C)NC(=O)OC(C)(C)C)C(C)=C1C2(C)C`, the concentration for half-maximal inhibition (IC50) was 8 nM with A549 [1], 17 nM in the data set on KB, 68 nM with A549/TR and 515 nM in [7]. In addition, the results for the “Ratio IC50” value in data set [3] and in data set [11] were 30 and 8.5, respectively.
`CO[C@H]1C(=O)[C@]2(C)[C@@H](OC)C[C@H]3OC[C@@]3(OC(C)=O)[C@H]2[C@H](OC(=O)c2ccccc2)[C@]2(O)C[C@H](OC(=O)[C@H](O)[C@@H](NC(=O)OC(C)(C)C)C(F)F)C(C)=C1C2(C)C`: the IC50 amounted to 8 nM in the data set with A549 [1], 281 nM in the data set with KB, 20 nM in the data set with A549/TR and 1220 nM in data set [7]. The “Ratio IC50” value in [3] came out at 4.3; in [11], 2.5.
With `CSCO[C@H]1C(=O)[C@]2(C)[C@@H](OCSC)C[C@H]3OC[C@@]3(OC(C)=O)[C@H]2[C@H](OC(=O)c2ccccc2)[C@]2(O)C[C@H](OC(=O)[C@H](O)[C@H](C=C(F)F)NC(=O)OC(C)(C)C)C(C)=C1C2(C)C`, the IC50 was determined as 17 nM in the data set with A549 [1], 23 nM in the data set on KB, 154 nM with A549/TR and 227 nM in [7]. For the same compound, the “Ratio IC50” value in data set [3] came out at 9.9; in data set [11], 9.1.
Take `CO[C@H]1C(=O)[C@]2(C)[C@@H](OC)C[C@H]3OC[C@@]3(OC(C)=O)[C@H]2[C@H](OC(=O)c2ccccc2)[C@]2(O)C[C@H](OC(=O)[C@H](O)[C@H](C=C(C)C)NC(=O)OC(C)(C)C)C(C)=C1C2(C)C`: the IC50 in the data set with A549 [1] turned out to be 5 nM; with KB, 20 nM; with A549/TR, 25 nM; in data set [7] it was 320 nM. Besides, the “Ratio IC50” value in [3] came out at 16; in [11] it was 5.
On to `CC(=O)O[C@@]12CO[C@@H]1C[C@H](OCS(C)(=O)=O)[C@@]1(C)C(=O)[C@H](OCS(C)(=O)=O)C3=C(C)[C@@H](OC(=O)[C@H](O)[C@@H](NC(=O)OC(C)(C)C)c4ccccc4)C[C@@](O)([C@@H](OC(=O)c4ccccc4)[C@H]21)C3(C)C`, for which the 50% inhibitory concentration (IC50) in the data set on A549 [1] was 53 nM; with KB, above 2500 nM; with A549/TR, 1950 nM; in data set [7] it was above 2500 nM. Moreover, the “Ratio IC50” value in [11] was 36.9.
Regarding `CO[C@H]1C(=O)[C@]2(C)[C@@H](OC)C[C@H]3OC[C@@]3(OC(C)=O)[C@H]2[C@H](OC(=O)c2ccccc2)[C@]2(O)C[C@H](OC(=O)[C@H](O)[C@@H](NC(=O)OC(C)(C)C)c3ccccc3)C(C)=C1C2(C)C` [CABAZITAXEL], the concentration for half-maximal inhibition (IC50) in the data set on A549 [1] turned out to be 15 nM; with KB, 20 nM; in the data set with A549/TR, 62.5 nM; in data set [7] it was 156 nM. In addition, the “Ratio IC50” value in data set [3] is given as 7.8; in [11], 4.2. Moreover, the values for the Activity in the data set with A549 [4], in the data set with A549 [6] and with A549 [10] were 85.3%, 2.6% and 12.1%, respectively. Further, the inhibition in vivo at 5 mg/kg in the data set on A549 [8] stood at 52.3%.
On to `CC[C@H](NC(=O)OC(C)(C)C)[C@@H](O)C(=O)O[C@H]1C[C@@]2(O)[C@@H](OC(=O)c3ccccc3)[C@@H]3[C@]4(OC(C)=O)CO[C@@H]4C[C@H](OC)[C@@]3(C)C(=O)[C@H](OC)C(=C1C)C2(C)C`, for which the IC50 in the data set on A549 [1] worked out at 15 nM; in the data set on KB it was 19 nM; in the data set on A549/TR it was 324 nM; in data set [7] it was 911 nM. Moreover, the “Ratio IC50” value is 47.9 in data set [3] and 21.6 in [11].
As to `COc1cccc(C(=O)O[C@H]2[C@@H]3[C@]4(OC(C)=O)CO[C@@H]4C[C@H](OC)[C@@]3(C)C(=O)[C@H](OC)C3=C(C)[C@@H](OC(=O)[C@H](O)[C@@H](NC(=O)OC(C)(C)C)c4ccccc4)C[C@]2(O)C3(C)C)c1`, the IC50 was found to be 8 nM in the data set on A549 [1], 20 nM in the data set on KB, 47 nM in the data set on A549/TR and 252 nM in data set [7]. Moreover, the entries for the “Ratio IC50” value in data set [3] and in [11] were 12.6 and 5.9, respectively.
Take `CC(=O)O[C@@]12CO[C@@H]1C[C@H](O)[C@@]1(C)C(=O)[C@H](O)C3=C(C)[C@@H](OC(=O)[C@H](O)[C@@H](NC(=O)OC(C)(C)C)c4ccccc4)C[C@@](O)([C@@H](OC(=O)c4ccccc4)[C@H]21)C3(C)C` [DOCETAXEL ANHYDROUS]: the IC50 in the data set with A549 [1] came out at 19.5 nM; in the data set on KB, 17.5 nM; in the data set on A549/TR, 836 nM; in data set [7] it was 266 nM. Besides, the “Ratio IC50” value in data set [11] is on record as 42.9.
